Data on 35 compounds can be found in ChEMBL document CHEMBL3112552, “Structure activity relationship studies of 3-arylsulfonyl-pyrido[1,2-a]pyrimidin-4-imines as potent 5-HT₆ antagonists” (Bioorg Med Chem, 2014).

For data set [1], the target named is T1, 5-hydroxytryptamine receptor 6 (Homo sapiens, UniProt P50406). The data set can be described thus: Antagonist activity at human cloned 5-HT6 receptor expressed in HeLa cells assessed as inhibition of 5-HT-stimulated conversion of [alpha-33P]ATP to [33P]cAMP. The format is functional, cell-based.
T1 sequence (P50406 whole entry): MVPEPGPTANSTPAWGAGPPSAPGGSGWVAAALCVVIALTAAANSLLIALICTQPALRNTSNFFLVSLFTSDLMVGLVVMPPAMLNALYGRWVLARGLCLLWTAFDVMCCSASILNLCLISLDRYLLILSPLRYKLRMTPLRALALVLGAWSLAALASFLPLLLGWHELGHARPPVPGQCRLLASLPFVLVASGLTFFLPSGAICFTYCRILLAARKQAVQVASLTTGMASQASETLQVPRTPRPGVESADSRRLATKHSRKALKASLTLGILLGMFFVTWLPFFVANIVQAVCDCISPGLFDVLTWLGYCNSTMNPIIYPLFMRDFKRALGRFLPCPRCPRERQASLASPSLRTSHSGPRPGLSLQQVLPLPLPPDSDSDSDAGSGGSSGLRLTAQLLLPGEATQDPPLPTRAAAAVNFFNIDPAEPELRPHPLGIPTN
The target of data set [2] is T1, 5-hydroxytryptamine receptor 6. As to the kind of experiment: Displacement of [3H]LSD from human cloned 5-HT6 receptor expressed in HeLa cells. The format is cell-based. For orientation: Loss of bound radioactivity is the signal in a displacement assay; it reports binding, not function.
Data set [3] is described as follows: Half life in human liver microsomes at 0.5 uM in presence of NADPH. The format is ADME. The procedure, abridged:
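Test compound incubated with human liver microsomes (1 mg/ml) plus NADPH (1 mM) for 0–45 min. Reactions were stopped and parent remaining in supernatant was quantified by LC–MS/MS. T1/2 was taken from the plot of % remaining versus time. Omeprazole was run as a reference control.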

A short description of data set [4]: Permeability of the compound. Type of data set: ADME. Conditions: not told; read-out: permeability.
A short description of data set [5]: Oral bioavailability in rat. Type of data set: ADME, organism-based. Particulars: in vivo.
The next data set has as its system Brain. The data set can be described thus: Drug uptake in rat brain at 10 mg/kg, ip. Set-up: dose 10 mg/kg, route intraperitoneal. The format is ADME, organism-based. Conditions: in vivo, read-out: Drug uptake. The procedure, abridged:
(§1)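 Rats received a single intraperitoneal dose of 10 mg/kg. Brain and plasma drug levels were measured 30 minutes post-dose, and the brain/plasma ratio was derived from them.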

Data set [6] in a line: Ratio of drug level in brain to plasma in rat at 10 mg/kg, ip. Type of data set: ADME, organism-based. The arrangement: dose 10 mg/kg, route intraperitoneal. Conditions: read-out: BPR. A digest of the protocol: as §1

pIC50: −log10 of the molar value. Active and inactive are the calls of the source. No cut-off for these calls is given here. A value given as a limit tells only on which side of the number the result lay.

As usually defined, the pIC50 is −log10 of the IC50, conventionally taken in molar units. A high value points to a small IC50. In the case of `CSc1nc2ccccn2c(=N)c1S(=O)(=O)c1ccccc1Cl`, the “antagonist activity (active/inactive call)” value in data set [1] was “Active”. In data set [2], this compound showed a pIC50 of 7.96.
For orientation: half-life means how long it takes for the measured level to halve. As for `COc1nc2ccccn2c(=N)c1S(=O)(=O)c1ccccc1`, the half-life at 0.5 µM in data set [3] turned out to be 13.7 min. The “antagonist activity (active/inactive call)” value in data set [1] is “Active”. In data set [2], this compound gave a pIC50 of 7.68.
`CSc1nc2ccccn2c(=N)c1S(=O)(=O)c1ccc(C(C)(C)C)cc1`: the half-life at 0.5 µM in data set [3] was found to be 3.9 min. In addition, the “antagonist activity (active/inactive call)” value in data set [1] is “Active”. In data set [2], this compound had a pIC50 of 7.19.
In the case of `CSc1nc2c(C)cc(Br)cn2c(=N)c1S(=O)(=O)c1ccccc1`, in data set [1], the “antagonist activity (active/inactive call)” value is “Active”. This compound gave a pIC50 in data set [2] of 7.92.
As to `CSc1nc2ccc(C)cn2c(=N)c1S(=O)(=O)c1ccccc1`, in data set [1], the “antagonist activity (active/inactive call)” value was “Active”. Besides, the pIC50 in data set [2] was 8.89.
As for `CSc1nc2ccc(F)cn2c(=N)c1S(=O)(=O)c1ccccc1`, the “antagonist activity (active/inactive call)” value in data set [1] is “Active”. For the same compound, in data set [2], the pIC50 is 7.55.
`CSc1nc2ccccn2c(=N)c1S(=O)(=O)c1cc(C)c(Cl)cc1C`: in data set [3], the half-life at 0.5 µM is 4.1 min. Also, the “antagonist activity (active/inactive call)” value in data set [1] was “Active”. Further, in data set [2], the pIC50 was 7.30.
On to `CSc1nc2ccccn2c(=N)c1S(=O)(=O)c1ccc2ccccc2c1`, for which the “antagonist activity (active/inactive call)” value in data set [1] was “Active”. Further, the pIC50 in data set [2] is 7.23.
Take `CSc1nc2ccccn2c(=N)c1S(=O)(=O)c1ccc(Cl)c(Cl)c1`: in data set [3], the half-life at 0.5 µM worked out at 3.1 min. Also, in data set [1], the “antagonist activity (active/inactive call)” value was “Active”. The pIC50 in data set [2] is 7.74.
Consider `CSc1nc2c(C)cc(Cc3ccccc3)cn2c(=N)c1S(=O)(=O)c1ccccc1`, for which, in data set [1], the “antagonist activity (active/inactive call)” value is “Active”. Further, in data set [2], the pIC50 was 7.22.
For `CCCc1ccn2c(=N)c(S(=O)(=O)c3ccccc3)c(SC)nc2c1` the same measures were “Active” and 6.15.
`CSc1nc2ccccn2/c(=N\C(C)=O)c1S(=O)(=O)c1ccccc1`: the half-life at 0.5 µM in data set [3] is 43 min. The “antagonist activity (active/inactive call)” value in data set [1] was “Active”. Further, the pIC50 in data set [2] is 7.08.
With `CSc1nc2ccccn2c(=N)c1S(=O)(=O)c1ccc(OC(F)(F)F)cc1`, the half-life at 0.5 µM in data set [3] was 2.8 min. In addition, the “antagonist activity (active/inactive call)” value in data set [1] is “Active”. The compound further had a pIC50 in data set [2] of 6.38.
For `CNc1nc2ccccn2c(=N)c1S(=O)(=O)c1ccccc1` the same measures were 7.2 min, “Active” and 8.62.
Consider `CSc1nc2ccc(C(N)=O)cn2c(=N)c1S(=O)(=O)c1ccccc1`, for which the “antagonist activity (active/inactive call)” value in data set [1] was “Active”. This compound showed a pIC50 in data set [2] of 8.06.
`CSc1nc2ccccn2c(=O)c1S(=O)(=O)c1ccccc1`: the half-life at 0.5 µM in data set [3] came to 40 min. Besides, in data set [1], the “antagonist activity (active/inactive call)” value is “Active”. This compound showed a pIC50 in data set [2] of 7.28.
As usually defined, the bioavailability is dose-corrected exposure relative to a reference, in per cent. Higher therefore signals good availability. Turning to `CSc1nc2ccccn2c(=N)c1S(=O)(=O)c1ccccc1`, in data set [4], the Papp worked out at 17 ×10⁻⁶ cm/s. The half-life at 0.5 µM in data set [3] is 5.2 min. In addition, the “antagonist activity (active/inactive call)” value in data set [1] is “Active”. The compound further came in with a bioavailability in data set [5] of under 1%. Also, in the data set with Brain, the concentration amounted to 1900 nM. Besides, the Kp in data set [6] is 1.2.
`CSc1nc2c3ccccc3ccn2c(=N)c1S(=O)(=O)c1ccccc1`: the half-life at 0.5 µM in data set [3] came to 7.9 min. Moreover, the “antagonist activity (active/inactive call)” value in data set [1] is “Active”. In data set [2], this compound gave a pIC50 of 7.26.
`CSc1nc2c3ncccc3ccn2c(=N)c1S(=O)(=O)c1ccccc1`: the “antagonist activity (active/inactive call)” value in data set [1] was “Active”. Also, the pIC50 in data set [2] is 7.24.
With `CSc1nc2c(Br)cc(C)cn2c(=N)c1S(=O)(=O)c1ccccc1`, the “antagonist activity (active/inactive call)” value in data set [1] is “Active”. Besides, in data set [2], the pIC50 is 6.90.
For `CSc1nc2ccc(Cl)cn2c(=N)c1S(=O)(=O)c1ccccc1`, in data set [1], the “antagonist activity (active/inactive call)” value was “Active”. In data set [2], this compound gave a pIC50 of 7.55.
For the compound `CCc1ccn2c(=N)c(S(=O)(=O)c3ccccc3)c(SC)nc2c1`, in data set [1], the “antagonist activity (active/inactive call)” value is “Active”. In data set [2], the pIC50 was 7.10.
For `CCOc1nc2ccccn2c(=N)c1S(=O)(=O)c1ccccc1`, in that order: “Active” and 7.92.
Consider `COc1ccc2[nH]c([S+]([O-])Cc3ncc(C)c(OC)c3C)nc2c1` (stereo unspecified) [OMEPRAZOLE], for which the half-life at 0.5 µM in data set [3] worked out at 26 min.
Take `N=c1c(S(=O)(=O)c2ccccc2)c(NCCO)nc2ccccn12`: the “antagonist activity (active/inactive call)” value in data set [1] was “Active”. Besides, in data set [2], the negative-log IC50 (pIC50) is 7.38.
With `C/N=c1/c(S(=O)(=O)c2ccccc2)c(SC)nc2ccccn12`, the half-life at 0.5 µM in data set [3] amounted to 2.8 min. Further, in data set [1], the “antagonist activity (active/inactive call)” value was “Active”. In addition, the pIC50 in data set [2] is 6.92.
`C[S+]([O-])c1nc2ccccn2c(=N)c1S(=O)(=O)c1ccccc1` (stereo unspecified): the “antagonist activity (active/inactive call)” value in data set [1] was “Active”. In addition, in data set [2], the pIC50 is 6.60.
For the compound `CSc1nc2ccccn2c(=N)c1S(=O)(=O)c1ccc(F)cc1`, the half-life at 0.5 µM in data set [3] worked out at 3.1 min. Moreover, the “antagonist activity (active/inactive call)” value in data set [1] was “Active”. In data set [2], this compound had a pIC50 of 7.66.
For `CSc1nc2ccc(Br)cn2c(=N)c1S(=O)(=O)c1ccccc1` the same measures were 7.5 min, “Active” and 7.25.
In the case of `CCNc1nc2ccccn2c(=N)c1S(=O)(=O)c1ccccc1`, the “antagonist activity (active/inactive call)” value in data set [1] was “Active”. In data set [2], the negative-log IC50 (pIC50) is 8.70.
Take `CSc1nc2c(Cc3ccccc3)cccn2c(=N)c1S(=O)(=O)c1ccccc1`: the half-life at 0.5 µM in data set [3] worked out at 5.5 min. In data set [1], the “antagonist activity (active/inactive call)” value is “Active”. This compound also gave a pIC50 in data set [2] of 6.48.
Take `CSc1nc2cc(C)ccn2c(=N)c1S(=O)(=O)c1ccccc1`: the “antagonist activity (active/inactive call)” value in data set [1] is “Active”. The pIC50 in data set [2] is 7.39.
For `CSc1nc2c(C)cccn2c(=N)c1S(=O)(=O)c1ccccc1` the same measures were “Active” and 8.47.
For `COC(=O)c1ccc2nc(SC)c(S(=O)(=O)c3ccccc3)c(=N)n2c1` the same measures were “Active” and 6.33.
For `Cc1ccc(Nc2nc3ccc(C)cn3c(=N)c2S(=O)(=O)c2ccccc2)nc1` the same measures were “Active” and 7.22.
